Measurements published in ChEMBL document CHEMBL2169842, “Structure-activity relationship in the antitumor activity of 6-, 8- or 6,8-substituted 3-benzylamino-β-carboline derivatives” (Bioorg Med Chem Lett, 2012).
Activity calls are given as the source filed them. The calls are words filed in the database; no cut-off is given here.

Tests used:
[1] = Cytotoxicity against human HeLaS3 cells after 24 to 72 hrs by MTT assay; type: functional, cell-based; details: HeLa S3
In short: (§1)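 MTT assay. IC50 taken as the drug concentration giving 50% inhibition of cell growth. Values are mean ± S.D. of four independent experiments, each run in triplicate.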

[2] = Cell cycle arrest in human HeLaS3 cells assessed as accumulation at G1 phase after 24 hrs using propidium iodide staining by flow cytometry (reference value: 75.29%); type: functional, cell-based; details: HeLa S3
In short: (§2)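 HeLa S-3 cells incubated without (control) or with compound for 9, 24 or 48 h, then fixed and stained with propidium iodide. DNA content read by flow cytometry. Populations given as percent in sub-G1, G1, S and G2/M phases.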

[3] = Cell cycle arrest in human HeLaS3 cells assessed as accumulation at S phase after 48 hrs using propidium iodide staining by flow cytometry (reference value: 6.36%); type: functional, cell-based; details: HeLa S3
[4] = Cell cycle arrest in human HeLaS3 cells assessed as accumulation at sub-G1 phase after 24 hrs using propidium iodide staining by flow cytometry (reference value: 2.41%); type: functional, cell-based; details: HeLa S3; in short: as §2
HeLa S3 [5] = test: Induction of apoptosis in human HeLaS3 cells assessed as formation of chromatin condensation and fragmented nuclei after 48 hrs by Hoechst 33342 staining; type: functional, cell-based
In short: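 HeLa S-3 cells treated with compound for 48 h, then stained with Hoechst 33342. Nuclear chromatin examined by fluorescence microscopy for condensation and fragmented nuclei, with untreated cells as comparison.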

[6] = Cell cycle arrest in human HeLaS3 cells assessed as accumulation at G1 phase after 48 hrs using propidium iodide staining by flow cytometry (reference value: 75.29%); type: functional, cell-based; details: HeLa S3; in short: as §2
[7] = Cell cycle arrest in human HeLaS3 cells assessed as accumulation at G1 phase after 9 hrs using propidium iodide staining by flow cytometry (reference value: 75.29%); type: functional, cell-based; details: HeLa S3; in short: as §2
[8] = Cell cycle arrest in human HeLaS3 cells assessed as accumulation at S phase after 24 hrs using propidium iodide staining by flow cytometry (reference value: 6.36%); type: functional, cell-based; details: HeLa S3
[9] = Cell cycle arrest in human HeLaS3 cells assessed as accumulation at G2/M phase after 9 hrs using propidium iodide staining by flow cytometry (reference value: 16.21%); type: functional, cell-based; details: HeLa S3; in short: as §2
[10] = Cell cycle arrest in human HeLaS3 cells assessed as accumulation at G2/M phase after 24 hrs using propidium iodide staining by flow cytometry (reference value: 16.21%); type: functional, cell-based; details: HeLa S3; in short: as §2
[11] = Cell cycle arrest in human HeLaS3 cells assessed as accumulation at G2/M phase after 48 hrs using propidium iodide staining by flow cytometry (reference value: 16.21%); type: functional, cell-based; details: HeLa S3; in short: as §2
HeLa S3 [12] = test: Induction of apoptosis in human HeLaS3 cells assessed as DNA fragmentation after 48 hrs agarose-gel electrophoresis; type: functional, cell-based
In short: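 HeLa S-3 cells treated with compound for 48 h. Genomic DNA extracted and run on a 2% agarose gel beside a 100 bp ladder marker to detect DNA fragmentation.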

[13] = Cell cycle arrest in human HeLaS3 cells assessed as accumulation at sub-G1 phase after 9 hrs using propidium iodide staining by flow cytometry (reference value: 2.41%); type: functional, cell-based; details: HeLa S3; in short: as §2
[14] = Cell cycle arrest in human HeLaS3 cells assessed as accumulation at sub-G1 phase after 48 hrs using propidium iodide staining by flow cytometry (reference value: 2.41%); type: functional, cell-based; details: HeLa S3; in short: as §2
[15] = Cytotoxicity against mouse Sarcoma 180 cells after 24 to 72 hrs by MTT assay; type: functional, cell-based; in short: as §1
[16] = Cell cycle arrest in human HeLaS3 cells assessed as accumulation at S phase after 9 hrs using propidium iodide staining by flow cytometry (reference value: 6.36%); type: functional, cell-based; details: HeLa S3
HEK-293T = test: Cytotoxicity against human 293T cells after 24 to 72 hrs by MTT assay; type: cell-based; in short: as §1

| Structure (SMILES) | IC50 [1] | IC50 [15] | IC50 (HEK-293T) | other results |
| --- | --- | --- | --- | --- |
| CNc1cccc2c1[nH]c1cnc(NCc3cccc(Oc4ccccc4)c3)cc12 | 0.032 µM |  |  |  |
| c1ccc(CNc2cc3c(cn2)[nH]c2ccccc23)cc1 | 0.11 µM | 0.44 µM |  | Activity [2]: 6.93%; Activity [3]: 16.2%; Activity [4]: 16.2%; Activity (HeLa S3 [5]): Active; Activity [6]: 12.2%; Activity [7]: 22.6%; Activity [8]: 9.18%; Activity [9]: 57%; Activity [10]: 67.7%; Activity [11]: 52.8%; Activity (HeLa S3 [12]): Active; Activity [13]: 6.08%; Activity [14]: 18.8%; Activity [16]: 14.3% |
| Nc1cc2c(cn1)[nH]c1ccccc12 | 66 µM | 41 µM |  |  |
| O=C(Nc1cc(Cl)cc2c1[nH]c1cnc(NCc3ccccc3)cc12)C(F)(F)C(F)(F)C(F)(F)F | 7 µM | 5.2 µM |  |  |
| CCCCC(=O)Nc1cc(Cl)cc2c1[nH]c1cnc(NCc3ccccc3)cc12 | 0.99 µM | 0.53 µM | 0.5 µM |  |
| Clc1cc(NCc2cccs2)c2[nH]c3cnc(NCc4ccccc4)cc3c2c1 | 4.2 µM | 1.69 µM | 4 µM |  |
| O=C(Nc1cc(Cl)cc2c1[nH]c1cnc(NCc3ccccc3)cc12)c1ccccn1 | 3.7 µM | 1.9 µM | 4 µM |  |
| CS(=O)(=O)Nc1ccc2[nH]c3cnc(NCc4ccccc4)cc3c2c1 | 19 µM |  |  |  |
| CC(C)(C)C(=O)Nc1ccc2[nH]c3cnc(NCc4ccccc4)cc3c2c1 | 14 µM |  |  |  |
| Clc1cc(Cl)c2[nH]c3cnccc3c2c1 | 0.2 µM |  |  |  |
| O=C(Nc1cc(Cl)cc2c1[nH]c1cnc(NCc3ccccc3)cc12)C(F)(F)F | 6.3 µM | 5.1 µM |  |  |
| CC(C)C(=O)Nc1cc(Cl)cc2c1[nH]c1cnc(NCc3ccccc3)cc12 | 9 µM | 8 µM | 8 µM |  |
| O=C(Nc1cc(Cl)cc2c1[nH]c1cnc(NCc3ccccc3)cc12)c1cccnc1 | 15 µM | 8.3 µM | 10 µM |  |
| CCS(=O)(=O)Nc1ccc2[nH]c3cnc(NCc4ccccc4)cc3c2c1 | 3.4 µM |  |  |  |
| Nc1cc2c(cn1)[nH]c1c(NC(=O)c3ccccc3)cccc12 | 118 µM | 98 µM |  |  |
| CCC(=O)Nc1cc(Cl)cc2c1[nH]c1cnc(NCc3ccccc3)cc12 | 9.9 µM | 5.4 µM | 5.8 µM |  |
| Clc1cc(NCc2cccnc2)c2[nH]c3cnc(NCc4ccccc4)cc3c2c1 | 1.2 µM | 0.76 µM | 1 µM |  |
| O=[N+]([O-])c1ccc2[nH]c3cnc(NCc4ccccc4)cc3c2c1 | 28 µM |  |  |  |
| CCCNc1cc(Cl)cc2c1[nH]c1cnc(NCc3ccccc3)cc12 | 2.9 µM | 1.36 µM | 2 µM |  |
| CCCCC(=O)Nc1cc(Cl)cc2c1[nH]c1cnc(N)cc12 | 27 µM | 18.1 µM |  |  |
| Nc1ccc2[nH]c3cnc(NCc4ccccc4)cc3c2c1 | 11 µM |  |  |  |
| CC(C)Nc1cc(Cl)cc2c1[nH]c1cnc(NCc3ccccc3)cc12 | 1.1 µM |  | 0.7 µM |  |
| CNc1ccc2[nH]c3cnc(NCc4ccccc4)cc3c2c1 | 10 µM |  |  |  |
| Clc1ccc2[nH]c3cnc(NCc4cccc(Oc5ccccc5)c4)cc3c2c1 | 1.8 µM | 1.36 µM |  |  |
| Clc1cc(NCc2ccncc2)c2[nH]c3cnc(NCc4ccccc4)cc3c2c1 | 1.4 µM | 1 µM | 1.4 µM |  |

| Structure (SMILES) | IC50 [1] | IC50 [15] | IC50 (HEK-293T) | other results |
| --- | --- | --- | --- | --- |
| c1ccc(CNc2cc3c(cn2)[nH]c2ccc(NCc4ccco4)cc23)cc1 | 15 µM |  |  |  |
| O=C(Nc1cc(Cl)cc2c1[nH]c1cnc(NCc3ccccc3)cc12)c1ccncc1 | 13 µM | 7.9 µM | 8 µM |  |
| Clc1cc(NCc2ccccc2)c2[nH]c3cnc(NCc4ccccc4)cc3c2c1 | 4.2 µM | 2.6 µM | 3.8 µM |  |
| O=C(Nc1ccc2[nH]c3cnc(NCc4ccccc4)cc3c2c1)c1ccccc1 | 10 µM |  |  |  |
| CCCCCC(=O)Nc1cc(Cl)cc2c1[nH]c1cnc(NCc3ccccc3)cc12 | 2.13 µM | 0.92 µM | 1.4 µM |  |
| CNc1cccc2c1[nH]c1cnc(NCc3ccccc3)cc12 | 0.046 µM | 0.024 µM |  |  |
| O=C(Nc1cccc2c1[nH]c1cnc(NCc3ccccc3)cc12)c1ccccc1 | 0.141 µM |  |  | Activity [2]: 12.8%; Activity [3]: 9.05%; Activity [4]: 5.87%; Activity (HeLa S3 [5]): Active; Activity [6]: 9.36%; Activity [7]: 21.1%; Activity [8]: 10.2%; Activity [9]: 65.6%; Activity [10]: 71.1%; Activity [11]: 63.4%; Activity (HeLa S3 [12]): Active; Activity [13]: 3.89%; Activity [14]: 18.2%; Activity [16]: 9.4% |
| CCS(=O)(=O)Nc1cc(Cl)cc2c1[nH]c1cnc(NCc3ccccc3)cc12 | 4.84 µM |  |  |  |
| CCCCC(=O)Nc1cccc2c1[nH]c1cnc(N)cc12 | 56 µM | 38 µM |  |  |
| CNc1cc(Cl)cc2c1[nH]c1cnc(NCc3ccccc3)cc12 | 0.2 µM | 0.25 µM | 0.35 µM |  |
| CCCCNc1cc(Cl)cc2c1[nH]c1cnc(NCc3ccccc3)cc12 | 2.6 µM | 1.6 µM | 2.1 µM |  |
| Nc1cc(Cl)cc2c1[nH]c1cnc(NCc3ccccc3)cc12 | 6.09 µM | 3.24 µM | 9.8 µM |  |
| CCCC(=O)Nc1cc(Cl)cc2c1[nH]c1cnc(NCc3ccccc3)cc12 | 2.6 µM | 1.35 µM | 2.3 µM |  |
| c1ccc(CNc2ccc3[nH]c4cnc(NCc5ccccc5)cc4c3c2)cc1 | 21 µM |  |  |  |
| CC(=O)Nc1cc(Cl)cc2c1[nH]c1cnc(NCc3ccccc3)cc12 | 21 µM | 16.2 µM | 15 µM |  |
| Nc1cc2c(cn1)[nH]c1c(NC(=O)c3ccccc3)cc(Cl)cc12 | 26.1 µM | 12.4 µM |  |  |
| CS(=O)(=O)Nc1cc(Cl)cc2c1[nH]c1cnc(NCc3ccccc3)cc12 | 8 µM |  |  |  |
| CNc1cccc2c1[nH]c1cnc(N)cc12 | 12 µM |  |  |  |
| O=C(Nc1cc(Cl)cc2c1[nH]c1cnc(NCc3ccccc3)cc12)C(F)(F)C(F)(F)F | 9.2 µM | 6.1 µM |  |  |
| CCNc1cc(Cl)cc2c1[nH]c1cnc(NCc3ccccc3)cc12 | 0.27 µM | 0.24 µM | 0.36 µM |  |
| c1ccc(Oc2cccc(CNc3cc4c(cn3)[nH]c3ccccc34)c2)cc1 | 0.074 µM | 0.03 µM |  |  |
| Clc1cc(NCc2ccccn2)c2[nH]c3cnc(NCc4ccccc4)cc3c2c1 | 1.5 µM | 1 µM | 1.1 µM |  |
| Clc1cc(NCc2ccco2)c2[nH]c3cnc(NCc4ccccc4)cc3c2c1 | 3.8 µM |  | 3.1 µM |  |
| Nc1cc2c(cn1)[nH]c1ccc(Cl)cc12 | 71 µM | 29 µM |  |  |
